RGS4 pot: potentiators or activators of RGS4; actives 0.92% (n = 310,000); HEK293 M3R/inducible RGS4, carbachol calcium flux Fluo4; active compounds read low; B-score at 10 µM;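 active means B-score of the integrated calcium signal more than 4 SD below the library mean, with starting fluorescence not abnormally high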;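 further: negative B-score means reduced calcium response which marks RGS4 activation or potentiation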
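Detection: kinetic calcium fluorescence imaging with Fluo4-AM dye, 2 µM / Material: HEK293 cells with stable M3R and inducible RGS4 / Schedule: recording 10 s baseline at 1 Hz, 100 s post-agonist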
Kir21 inh: Kir2.1 (mouse) channel inhibition; B-score at 10 µM; AID 1672; HEK293-Kir2.1, FluxOR thallium flux fluorescence; active compounds read low; actives 0.85% (n = 310,000);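 active means fluorescence ratio B-score at or below minus 3 SD of library scores, with starting-brightness B-score within 2 SD, cut at about -4.2 in these data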;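 further: channel flux triggered by added potassium and thallium sulfate stimulus; B-score of peak minus minimum fluorescence over baseline after thallium stimulus; more negative B-score means stronger Kir2.1 block with less thallium influx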
Target sequence (P35561 whole entry, looked up): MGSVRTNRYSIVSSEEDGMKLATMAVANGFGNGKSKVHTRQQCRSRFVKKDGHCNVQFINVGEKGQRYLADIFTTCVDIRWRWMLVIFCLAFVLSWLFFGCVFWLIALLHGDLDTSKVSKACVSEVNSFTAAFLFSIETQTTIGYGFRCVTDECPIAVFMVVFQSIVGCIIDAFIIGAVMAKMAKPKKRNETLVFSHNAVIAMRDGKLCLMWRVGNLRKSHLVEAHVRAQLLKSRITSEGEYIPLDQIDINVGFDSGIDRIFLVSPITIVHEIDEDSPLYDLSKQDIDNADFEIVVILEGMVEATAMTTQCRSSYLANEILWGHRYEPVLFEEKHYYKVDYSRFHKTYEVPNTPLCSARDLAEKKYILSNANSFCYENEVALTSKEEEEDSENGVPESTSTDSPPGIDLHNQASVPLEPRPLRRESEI
MrgX1 allo act: human MrgX1 positive allosteric modulation, primary screen; actives 0.63% (n = 310,000); Q96LB2; MrgX1-HEK293, Fluo-4 calcium flux, FDSS; active compounds read high; B-score at 10 µM; AID 588675;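 active means plate-corrected calcium response at least 3 library SD above typical, normal starting fluorescence, not activating the receptor alone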;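 further: compound read alongside a low EC10 to EC30 dose of BAM8-22 agonist; peak minus trough fluorescence over baseline measured at the second addition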
RGS4 block: human RGS4 inhibition | P49798 | HEK293 M3R/RGS4 inducible, Fluo-4 calcium flux; active compounds read high; triggered by carbachol at its EC20 | B-score at 10 µM | actives 0.45% (n = 310,000);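 active means B-score, a plate-corrected calcium signal, over three deviations above library mean, with baseline fluorescence within five deviations of library mean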;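 further: RGS4 expression induced by doxycycline in cells with stable M3 receptor; B-score is computed from the integrated fluorescence ratio over baseline after carbachol; higher B-score means a larger calcium signal and so more RGS4 inhibition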
Target sequence (P49798 whole entry, looked up): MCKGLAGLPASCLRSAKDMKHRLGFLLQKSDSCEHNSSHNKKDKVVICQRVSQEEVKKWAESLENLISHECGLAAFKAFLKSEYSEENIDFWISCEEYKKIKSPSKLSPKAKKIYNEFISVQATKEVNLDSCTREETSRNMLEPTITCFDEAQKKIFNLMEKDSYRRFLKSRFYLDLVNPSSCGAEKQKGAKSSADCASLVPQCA
MrgX1 antagonist: antagonists of human MrgX1 receptor. B-score at 10 µM. Q96LB2. actives 1.3% (n = 310,000). MRGX1-HEK293 calcium flux, Fluo-4, BAM8-22 antagonism; active compounds read low. AID 588676;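 active means calcium-response B-score plate-corrected more than 3 library SD below zero, starting fluorescence within 5 deviations, no agonist response on first addition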;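 further: peak minus trough fluorescence over baseline after final BAM8-22 challenge near maximal dose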
MrgX1 agonist: activates human MrgX1 receptor signaling; Q96LB2; MrgX1-HEK293 cells, Fluo-4 calcium fluorescence, agonist mode; active compounds read high; B-score at 10 µM; actives 0.44% (n = 310,000); AID 588627;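 active means calcium response B-score plate-corrected fluorescence ratio at least 3 library SD, with starting fluorescence B-score inside 5 SD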
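Test system: Stable human MrgX1 HEK293 cell line | Schedule: Overnight plating before 1 h dye loading | Read-out basis: Baseline-normalised fluorescence change ratio, B-scored | Detection: Kinetic calcium dye fluorescence, Fluo-4 NW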
MrgX1 antag conf: reconfirmed antagonist of human MrgX1 receptor signaling; shares compounds with MrgX1 antagonist; MrgX1-HEK293, BAM8-22 calcium flux, Fluo-4; active compounds read low; remaining BAM8-22 calcium response % of control (active compounds read low), % at 10 µM; actives 19% (n = 2,300);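 active means remaining agonist calcium response no higher than 100% minus 3 SD of agonist-only control wells, with starting fluorescence near control levels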;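 further: agonist BAM8-22 given at a near maximal EC90 to ECmax level; peak minus minimum fluorescence divided by baseline after agonist addition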
HEK293 Ca flux: MrgX1 antagonist counter-screen hit in parental HEK293 cells; actives 2% (n = 4,000); Fluo-4 calcium fluorescence, FDSS; shares compounds with MrgX1 antagonist; AID 624111; fluorescence ratio F(max-min)/F0 at 10 µM;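 active means duplicate-averaged calcium fluorescence ratio at least three times the standard deviation of buffer wells, a nonspecific response in parental cells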
HEK293 Ca counter: MrgX1 allosteric activator counter-screen hit in parental HEK293 cells; shares compounds with MrgX1 antagonist; actives 0.4% (n = 4,000); fluorescence ratio F(max-min)/F0 at 10 µM; parental HEK293 calcium flux, Fluo-4 fluorescence ratio; active compounds read high;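 active means calcium fluorescence ratio, averaged over duplicates, at least 3 SD of the buffer-well ratio, meaning a nonspecific response in receptor-free cells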;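 further: untransfected parental HEK293 lacking MrgX1 used as counterscreen for MrgX1 allosteric activators; fluorescence change taken during the second addition on a kinetic imager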
HEK293 Ca cntr2: MrgX1 activator counter-screen hit in parental HEK293 cells. Fluo-4 calcium fluorescence (FDSS); active compounds read high. fluorescence ratio F(max-min)/F0 at 10 µM. shares compounds with MrgX1 antagonist. actives 8.7% (n = 4,000);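 active means calcium fluorescence ratio at least three times the spread of buffer wells, meaning a non-specific response in parental cells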
Numbers without * were called inactive; i = inactive; x = no result given. An excerpt weighted towards active compounds, which were near 4.1% of everything screened.

SMILES	RGS4 pot	Kir21 inh	MrgX1 allo act	RGS4 block	MrgX1 antagonist	MrgX1 agonist	MrgX1 antag conf	HEK293 Ca flux	HEK293 Ca counter	HEK293 Ca cntr2
CN1C(C(=O)NCc2ccc(OC(F)(F)F)cc2)CC2Cn3c(nc4cc(Cl)c(Cl)cc43)C21 (centres undefined)	i	-1.43	i	i	i	i	x	x	x	x
COc1ccc(NC(=O)C2=C(C)NC(=O)NC2c2cccc(OC)c2OC)c(OC)c1 (centres undefined)	i	1.15	i	i	i	i	x	x	x	x
O=C(NCc1ccccc1)c1c[nH]c2cc3c(cc2c1=O)OCCO3	i	0.28	i	i	-5.47*	i	i	i	i	i
O=C(Nc1sc2c(c1C(=O)O)CCC2)c1cccs1	i	-1.12	i	i	i	i	x	x	x	x
Cc1ccc([N+](=O)[O-])cc1NC(=O)CN1CCC(C)CC1	i	-0.81	i	i	i	i	x	x	x	x
COc1ccc(CCNC(=O)CN2CCCc3ccccc32)cc1OC	i	-1.65	i	i	i	i	x	x	x	x
COc1cc(C(=O)Sc2ccc(Cl)cc2)cc(OC)c1OC	i	-1.28	i	i	i	i	x	x	x	x
Cc1cc2c(NC(=O)Nc3ccc(C(C)(C)C)cc3)cccc2nn1	i	1.85	i	i	-6.86*	i	78.5%*	i	i	i
O=C(COC(=O)c1cccc(S(=O)(=O)N2CCOCC2)c1)NCCc1ccccc1	i	-0.02	i	i	i	i	x	x	x	x
COc1ccc(N(CC(=O)NCc2ccccc2)S(=O)(=O)c2c(C)nn(C)c2C)cc1	i	0.73	i	i	-6.56*	i	i	i	i	i
CCN(CC)CCN(C(=O)CCS(=O)(=O)c1ccccc1)c1nc2cc3c(cc2s1)OCO3	i	0.48	i	i	i	i	x	x	x	x
O=S1(=O)c2cccc3cccc(c23)N1Cc1ccc(-c2nnco2)cc1	i	-0.67	i	i	i	i	x	x	x	x
CC(C)N(Cc1nccn1C)C(=O)CC1C(=O)NCCN1Cc1ccc(F)c(F)c1 (centres undefined)	i	0.66	i	i	-6.46*	i	72.1%*	i	i	i
CCOC(=O)CC1C(=O)NCCN1S(=O)(=O)c1ccc(C)cc1 (centres undefined)	i	0.92	i	i	i	i	x	x	x	x
COc1ccc(S(=O)(=O)N(C)C2CCN(C)CC2)cc1	i	0.13	i	i	i	i	x	x	x	x
CCOC(=O)c1sc(NC(=O)Nc2cccc(Cl)c2)cc1C	i	0.69	i	i	-6.08*	i	57.0%*	i	i	i
CCOC(=O)C(C)CC(C)C(=O)N1CCOCCOCCN(C(=O)C(C)CC(C)C(=O)OCC)CCOCC1 (centres undefined)	i	0.81	i	i	i	i	x	x	x	x
O=C(O)C1=C(C(=O)N2CCN(C(=O)c3ccco3)CC2)CCCC1	i	-0.89	i	i	-5.56*	i	i	i	i	i
CN(C)CC/C=C1/c2ccccc2CS(=O)(=O)c2ccccc21	i	2.22	i	i	i	i	x	x	x	x
CCCSCCCNC(=O)CC1Oc2ccccc2NC1=O (centres undefined)	i	0.11	i	i	-4.92*	i	i	i	i	i
COC(=O)CCn1nnc(-c2cccs2)n1	i	1.97	i	i	-6.85*	i	74.8%*	i	i	i
COc1ccc2nc(-n3c(C)ccc3C)sc2c1	i	2.8	i	i	-5.99*	i	i	i	i	i
O=C(COC(=O)CCC(=O)Nc1nccs1)NCc1ccco1	i	0.38	i	i	i	i	x	x	x	x
CC(=O)OCC(=O)[C@@]12OC(C)(C)O[C@@H]1C[C@H]1[C@@H]3C[C@H](F)C4=CC(=O)C=C[C@]4(C)[C@@]3(F)[C@@H](O)C[C@@]12C	i	0.96	i	i	i	i	x	x	x	x
COc1ccc(Nc2nc(N)nc(CSc3nccc(C)n3)n2)cc1	i	-2.31	i	i	-9.53*	i	i	i	i	i
SMILES	RGS4 pot	Kir21 inh	MrgX1 allo act	RGS4 block	MrgX1 antagonist	MrgX1 agonist	MrgX1 antag conf	HEK293 Ca flux	HEK293 Ca counter	HEK293 Ca cntr2
COc1cc(C)ccc1OCCOCCOc1ccccc1[N+](=O)[O-]	i	-1.05	i	i	i	i	x	x	x	x
O=C(O)COc1ccc(=O)n(-c2ccccc2)n1	i	-0.14	i	i	i	i	x	x	x	x
CCc1c(C)nc(SCC(=O)c2ccc(C)c(C)c2)[nH]c1=O	i	1.27	i	i	-6.96*	i	i	i	i	i
CCc1noc(C)c1C(=O)N1CCCC1	i	0.71	i	i	-4.66*	i	78.0%*	i	i	i
CCN(CC)c1ccc(N=Cc2ccc(N(CC)CC)cc2O)cc1	i	0.05	i	i	-8.15*	i	i	0.238*	i	46.2*
CCN(CC)c1ccc(C=Nc2ccc(N(C)C)cc2)c(O)c1	i	-0.92	i	i	-4.64*	i	66.3%*	i	i	i
Cc1nc(-c2ccccc2)nc2sc(C(=O)c3ccc(F)cc3)c(N)c12	i	-0.33	i	i	-4.62*	i	77.8%*	i	i	i
Cc1ccc(Nc2c3c(nc4ncnn24)CCC3)cc1	i	1.71	i	i	-7.23*	i	i	i	i	i
COCCNC(=S)Nc1ccc2nc(N3CCCC3)cc(C)c2c1	i	-0.03	i	i	i	i	x	x	x	x
CCC1CCCCN1C(=O)N[C@@H](Cc1ccccc1)C(=O)O (some centres undefined)	i	0.21	i	i	-4.96*	i	i	i	i	i
CCOC(=O)C1CCN(c2c(NCCCN(C)C3CCCCC3)c(=O)c2=O)CC1	i	0.9	i	i	i	i	x	x	x	x

Assay outcomes (PubChem BioAssay)
